Source: ChEMBL document CHEMBL3862014, “Synthesis and anti-inflammatory activity of paeonol analogues in the murine model of complete Freund's adjuvant induced arthritis” (Bioorg Med Chem Lett, 2016)
Calls of active or inactive are those of the source. The calls are words filed in the database; no cut-off is given here.

Columns and labels:
Mus musculus [1] = assay: Antiinflammatory activity in Kunming mouse CFA-induced arthritis model assessed as PGE2 level in serum at 25 mg/kg/day, po for 1 week administered on day 8 post CFA induction by ELISA (reference value: 207 +/- 2.1 ng/L); format: functional
Mus musculus [2] = assay: Antioxidant activity in Kunming mouse CFA-induced arthritis model assessed as malondialdehyde level in serum at 25 mg/kg/day, po for 1 week administered on day 8 post CFA induction by ELISA (reference value: 15.5 +/- 1.1 nmol/ml); format: functional
Mus musculus [3] = assay: Antiinflammatory activity in Kunming mouse CFA-induced arthritis model assessed as PGE2 level in serum at 100 mg/kg/day, po for 1 week administered on day 8 post CFA induction by ELISA (reference value: 207 +/- 2.1 ng/L); format: functional
Mus musculus [4] = assay: Antioxidant activity in Kunming mouse CFA-induced arthritis model assessed as superoxide dismutase activity in serum at 25 mg/kg/day, po for 1 week administered on day 8 post CFA induction by ELISA (reference value: 66.7 +/- 0.9 U/ml); format: functional
Mus musculus [5] = assay: Antiinflammatory activity in Kunming mouse CFA-induced arthritis model assessed as COX-2 level in serum at 100 mg/kg/day, po for 1 week administered on day 8 post CFA induction by ELISA (reference value: 85.3 +/- 0.1 ng/L); format: functional
[6] = Antioxidant activity assessed as superoxide radical scavenging activity measured every 30 secs for 6 mins in presence of superoxide generator pyrogallol; format: functional
Summary of the method: (§1)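 In vitro radical scavenging was reported as IC50 (mM) alongside a positive control. Data are mean ± s, n = 6, with experiments run in triplicate.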

[7] = Antioxidant activity assessed as hydroxyl radical scavenging activity measured 10 mins after H2O2 addition by pyronin B dye based assay; format: functional; summary of the method: as §1
[8] = Antioxidant activity assessed as DPPH radical scavenging activity incubated for 30 mins in dark; format: functional; summary of the method: as §1
Mus musculus [9] = assay: Antiinflammatory activity in Kunming mouse CFA-induced arthritis model assessed as inhibition of paw swelling at 25 mg/kg/day, po for 1 week administered on day 8 post CFA induction measured every 2 days during compound dosing; format: functional, organism-based
Summary of the method: (§2)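 Dosing began seven days after the model was established, at 100 mg·kg⁻¹·d⁻¹ (high) or 25 mg·kg⁻¹·d⁻¹ (low). Inhibition of paw swelling was expressed in %, with celecoxib as reference group.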

Mus musculus [10] = assay: Antioxidant activity in Kunming mouse CFA-induced arthritis model assessed as malondialdehyde level in serum at 100 mg/kg/day, po for 1 week administered on day 8 post CFA induction by ELISA (reference value: 15.5 +/- 1.1 nmol/ml); format: functional
[11] = Antioxidant activity assessed as ABTS radical scavenging activity after 6 mins by spectrophotometric analysis; format: functional; summary of the method: as §1
Mus musculus [12] = assay: Antiinflammatory activity in Kunming mouse CFA-induced arthritis model assessed as COX-2 level in serum at 25 mg/kg/day, po for 1 week administered on day 8 post CFA induction by ELISA (reference value: 85.3 +/- 0.1 ng/L); format: functional
Mus musculus [13] = assay: Antioxidant activity in Kunming mouse CFA-induced arthritis model assessed as total antioxidant capacity in serum at 25 mg/kg/day, po for 1 week administered on day 8 post CFA induction by ELISA (reference value: 2.9 +/- 0.5 U/ml); format: functional
Mus musculus [14] = assay: Antioxidant activity in Kunming mouse CFA-induced arthritis model assessed as superoxide dismutase activity in serum at 100 mg/kg/day, po for 1 week administered on day 8 post CFA induction by ELISA (reference value: 66.7 +/- 0.9 U/ml); format: functional
Mus musculus [15] = assay: Antioxidant activity in Kunming mouse CFA-induced arthritis model assessed as total antioxidant capacity in serum at 100 mg/kg/day, po for 1 week administered on day 8 post CFA induction by ELISA (reference value: 2.9 +/- 0.5 U/ml); format: functional
Mus musculus [16] = assay: Antiinflammatory activity in Kunming mouse CFA-induced arthritis model assessed as inhibition of paw swelling at 100 mg/kg/day, po for 1 week administered on day 8 post CFA induction measured every 2 days during compound dosing; format: functional; summary of the method: as §2
[17] = Solubility of the compound in water; format: physicochemical; conditions: buffer
Mus musculus [18] = assay: Antiinflammatory activity in Kunming mouse CFA-induced arthritis model assessed as inhibition of paw swelling at 100 mg/kg/day, po for 1 week administered on day 8 post CFA induction measured after day 3 during compound dosing; format: functional, organism-based; summary of the method: as §2
Mus musculus [19] = assay: Antioxidant activity in Kunming mouse CFA-induced arthritis model assessed as malondialdehyde level in serum at 30 mg/kg/day, po for 1 week administered on day 8 post CFA induction by ELISA (reference value: 15.5 +/- 1.1 nmol/ml); format: functional
Mus musculus [20] = assay: Antioxidant activity in Kunming mouse CFA-induced arthritis model assessed as total antioxidant capacity in serum at 30 mg/kg/day, po for 1 week administered on day 8 post CFA induction by ELISA (reference value: 2.9 +/- 0.5 U/ml); format: functional
Mus musculus [21] = assay: Antiinflammatory activity in Kunming mouse CFA-induced arthritis model assessed as COX-2 level in serum at 30 mg/kg/day, po for 1 week administered on day 8 post CFA induction by ELISA (reference value: 85.3 +/- 0.1 ng/L); format: functional
Mus musculus [22] = assay: Antiinflammatory activity in Kunming mouse CFA-induced arthritis model assessed as inhibition of paw swelling at 30 mg/kg/day, po for 1 week administered on day 8 post CFA induction measured every 2 days during compound dosing; format: functional, organism-based
Mus musculus [23] = assay: Antiinflammatory activity in Kunming mouse CFA-induced arthritis model assessed as PGE2 level in serum at 30 mg/kg/day, po for 1 week administered on day 8 post CFA induction by ELISA (reference value: 207 +/- 2.1 ng/L); format: functional
Mus musculus [24] = assay: Antioxidant activity in Kunming mouse CFA-induced arthritis model assessed as superoxide dismutase activity in serum at 30 mg/kg/day, po for 1 week administered on day 8 post CFA induction by ELISA (reference value: 66.7 +/- 0.9 U/ml); format: functional

IC50 [6] | IC50 [7] | IC50 [8] | IC50 [11] | Compound | other results
15.6 mM | 3 mM | 41.8 mM | 31.4 mM | COc1cc(O)c(C(C)=O)cc1Br | Activity (Mus musculus [1]): 179.5 ng/L; Activity (Mus musculus [2]): 9.9 nmol/mL; Activity (Mus musculus [3]): 142.3 ng/L; Activity (Mus musculus [4]): 76.3 U/ml; Activity (Mus musculus [5]): 57.6 ng/L; inhibition (Mus musculus [9]): Active; Activity (Mus musculus [10]): 6.4 nmol/mL; Activity (Mus musculus [12]): 65.4 ng/L; Activity (Mus musculus [13]): 3.8 U/ml; Activity (Mus musculus [14]): 78.1 U/ml; Activity (Mus musculus [15]): 6 U/ml; inhibition (Mus musculus [16]): Active
6.8 mM | 13.2 mM | 16.1 mM | 8.7 mM | CCCCCCCCCCCCCCOc1cc(OC)c(Br)cc1C(C)=O | –
21.2 mM | 69.4 mM | 40 mM | 38.3 mM | CCCCCCCCOc1cc(OC)ccc1C(C)=O | –
5.8 mM | 0.2 mM | 42.8 mM | 16 mM | COc1ccc(C(C)=O)c(O)c1 [PAEONOL] | Activity (Mus musculus [1]): 155.5 ng/L; Activity (Mus musculus [2]): 8.9 nmol/mL; Activity (Mus musculus [3]): 137.1 ng/L; Activity (Mus musculus [4]): 62.5 U/ml; Activity (Mus musculus [5]): 61.1 ng/L; inhibition (Mus musculus [9]): Active; Activity (Mus musculus [10]): 7.9 nmol/mL; Activity (Mus musculus [12]): 66.2 ng/L; Activity (Mus musculus [13]): 4.6 U/ml; Activity (Mus musculus [14]): 68.1 U/ml; solubility [17]: Soluble; Activity (Mus musculus [15]): 4.1 U/ml; inhibition (Mus musculus [16]): Active
15.6 mM | 57.2 mM | 43.3 mM | 36.3 mM | CCCCOc1cc(OC)ccc1C(C)=O | –
18 mM | 84.4 mM | 42.6 mM | 42.1 mM | CCCCCCOc1cc(OC)ccc1C(C)=O | –
10.6 mM | 23.1 mM | 29.5 mM | 32.7 mM | CCCCCCCCCCCCOc1cc(OC)c(Br)cc1C(C)=O | –
1.8 mM | 0.1 mM | 6.5 mM | 4.6 mM | CCCCCCCCCCCCCCCCOc1cc(OC)c(Br)cc1C(C)=O | Activity (Mus musculus [1]): 189.3 ng/L; Activity (Mus musculus [2]): 7.5 nmol/mL; Activity (Mus musculus [3]): 150.1 ng/L; Activity (Mus musculus [4]): 73.9 U/ml; Activity (Mus musculus [5]): 64.7 ng/L; inhibition (Mus musculus [9]): Active; Activity (Mus musculus [10]): 5.8 nmol/mL; Activity (Mus musculus [12]): 63.9 ng/L; Activity (Mus musculus [13]): 6.5 U/ml; Activity (Mus musculus [14]): 76.2 U/ml; Activity (Mus musculus [15]): 11.6 U/ml; inhibition in vivo at 100 mg/kg/day (Mus musculus [16]): 45%
37.9 mM | 57.7 mM | 46.8 mM | 36 mM | CCOc1cc(OC)c(Br)cc1C(C)=O | solubility [17]: Soluble
38.2 mM | 56.9 mM | 42.3 mM | 34.1 mM | CCCCOc1cc(OC)c(Br)cc1C(C)=O | –
6.6 mM | 35.3 mM | 39.6 mM | 37.7 mM | CCOc1cc(OC)ccc1C(C)=O | solubility [17]: Soluble
28.5 mM | 65.6 mM | 37.4 mM | 40.7 mM | CCCCCCCCCCCCOc1cc(OC)ccc1C(C)=O | –
26.6 mM | 57.4 mM | 40.1 mM | 41.7 mM | CCCCCCCCCCOc1cc(OC)ccc1C(C)=O | –
15 mM | 29.7 mM | 35.1 mM | 34.7 mM | CCCCCCCCCCOc1cc(OC)c(Br)cc1C(C)=O | –
0.6 mM | 0.2 mM | 0.2 mM | 0.3 mM | Cc1c(C)c2c(c(C)c1O)CCC(C)(C(=O)O)O2 (centres undefined) [TROLOX] | –
34 mM | 53.1 mM | 42.4 mM | 35.7 mM | CCCCCCOc1cc(OC)c(Br)cc1C(C)=O | –
39.4 mM | 61.5 mM | 39.4 mM | 36.3 mM | CCCCCCCCCCCCCCCCOc1cc(OC)ccc1C(C)=O | Activity (Mus musculus [1]): 182.2 ng/L; Activity (Mus musculus [2]): 9.7 nmol/mL; Activity (Mus musculus [3]): 159.4 ng/L; Activity (Mus musculus [4]): 72.1 U/ml; Activity (Mus musculus [5]): 64.4 ng/L; inhibition (Mus musculus [9]): Active; Activity (Mus musculus [10]): 8.8 nmol/mL; Activity (Mus musculus [12]): 65.2 ng/L; inhibition (Mus musculus [18]): Active; Activity (Mus musculus [13]): 11.1 U/ml; Activity (Mus musculus [14]): 80.7 U/ml; Activity (Mus musculus [15]): 16.9 U/ml; inhibition in vivo at 100 mg/kg/day (Mus musculus [16]): 65%
– | – | – | – | Cc1ccc(-c2cc(C(F)(F)F)nn2-c2ccc(S(N)(=O)=O)cc2)cc1 [CELECOXIB] | Activity (Mus musculus [19]): 7.3 nmol/mL; Activity (Mus musculus [20]): 6.3 U/ml; Activity (Mus musculus [21]): 61.6 ng/L; inhibition (Mus musculus [22]): Active; Activity (Mus musculus [23]): 135.3 ng/L; Activity (Mus musculus [24]): 78 U/ml
30.9 mM | 38.1 mM | 39 mM | 32 mM | CCCCCCCCOc1cc(OC)c(Br)cc1C(C)=O | –
35.9 mM | 57 mM | 43.6 mM | 38 mM | CCCCCCCCCCCCCCOc1cc(OC)ccc1C(C)=O | –
